According to the RNAGym collection of RNA variant scans (doi:10.1126/science.aae0568):
This sample holds only a part of the variants without activity.

B1: tRNA (parent)
chain: GUUCCGUUGGCGUAAUGGUAACGCGUCUCCCUCCUAAGGAGAAGACUGCGGGUUCGAGUCCCGUACGGAACG

Variants of: B1
Experiment: yeast fitness relative to wild type (ratio to wild type); higher = fitter; tRNA-Arg(CCU), competitive growth, 37 C, YPD
Method in brief: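 Gene amplicons from the start population and from each of six end populations were read by 100-nucleotide paired-end sequencing. Those end populations came from pooled Saccharomyces cerevisiae strains carrying tRNA-Arg(CCU) gene variants at the native locus, competed in YPD at 37°C for 24 hours. Fitness relative to wild type was worked out from changes in genotype frequencies. Genotypes needed ≥ 100 starting reads, and estimates < 0.5 were set to 0.5.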

| Variant | yeast fitness |
| --- | --- |
| U19A U35A A37G A43U A45C | ≤ 0.5 |
| U19A U47A C61A | 0.549 |
| U19A U53A | 0.553 |
| U19A U59A | 0.845 |
| U19A U59G | 0.793 |
| U19C A20C | 0.805 |
| U19C A20C A21U | ≤ 0.5 |
| U19C A20C A43G C46A C55U A57U C61U | 0.592 |
| U19C A20C A65U | 0.55 |
| U19C A20C C24A | ≤ 0.5 |
| U19C A20C C31G A65C | ≤ 0.5 |
| U19C A20C C31G G67A | ≤ 0.5 |
| U19C A20C C33U A69C | ≤ 0.5 |
| U19C A20C C33U U35A C49A A69U | ≤ 0.5 |
| U19C A20C C33U U35A G58A | ≤ 0.5 |
| U19C A20C G50C U64C | ≤ 0.5 |
| U19C A20G A37G | ≤ 0.5 |
| U19C A20G G58A | 0.709 |
| U19C A20G G67A A69U | ≤ 0.5 |
| U19C A20U A42C A65C A69U | ≤ 0.5 |
| U19C A20U C27G G52C | ≤ 0.5 |

| Variant | yeast fitness |
| --- | --- |
| U19C A20U C61G C66U A69U | ≤ 0.5 |
| U19C A21C | 1.12 |
| U19C A21G C22U | 0.552 |
| U19C A21G U26G | 1.01 |
| U19C A21U | 0.846 |
| U19C A21U A40U | 0.641 |
| U19C A21U A69U | 0.691 |
| U19C A21U C22A C49U | 0.536 |
| U19C A36C G41C | ≤ 0.5 |
| U19C A36C U47A G48C U54G A65C | ≤ 0.5 |
| U19C A36U A70U | ≤ 0.5 |
| U19C A37C A45C C46A | 0.897 |
| U19C A37C C62A U64C | ≤ 0.5 |
| U19C A37G C49U | 0.566 |
| U19C A37G C49U A69C | 0.51 |
| U19C A37U C66G | ≤ 0.5 |
| U19C A42U | 1.12 |
| U19C A43G G44C A45C C66U | 0.589 |
| U19C A43U C62A | 0.628 |
| U19C A45C C61A | ≤ 0.5 |
| U19C A45C G48C | 0.57 |

| Variant | yeast fitness |
| --- | --- |
| U19C A45G C62U | 0.953 |
| U19C A45U | 0.923 |
| U19C A65U | 1.07 |
| U19C C22A C55G C62U | ≤ 0.5 |
| U19C C22G | 0.978 |
| U19C C22G A65U | 0.547 |
| U19C C22U G25C C27G A40C | 0.587 |
| U19C C22U U32G C34U A40G A57U A70U | ≤ 0.5 |
| U19C C24A G58A | ≤ 0.5 |
| U19C C24G A37U U47A A65G C66U | ≤ 0.5 |
| U19C C24G A37U U47A C66A | ≤ 0.5 |
| U19C C24U A70C | 0.755 |
| U19C C24U A70U | 0.849 |
| U19C C24U C31G U35A C61A A69C | ≤ 0.5 |
| U19C C24U U64A | 0.73 |
| U19C C27A | 0.987 |
| U19C C27A A43G | 0.606 |
| U19C C27A C30U G56C | ≤ 0.5 |
| U19C C27A U54G | ≤ 0.5 |
| U19C C27G U47A | ≤ 0.5 |
| U19C C27U C29G C34A A42C G58A A65G | ≤ 0.5 |

| Variant | yeast fitness |
| --- | --- |
| U19C C27U C55G | 0.544 |
| U19C C29A A37G | ≤ 0.5 |
| U19C C29G | 0.578 |
| U19C C29G A40C | ≤ 0.5 |
| U19C C29G C61U C66A | ≤ 0.5 |
| U19C C29G G44C | 0.505 |
| U19C C29G U32G C61U C66A | ≤ 0.5 |
| U19C C29G U54A A65C | ≤ 0.5 |
| U19C C29U | 0.948 |
| U19C C29U A43G | 0.677 |
| U19C C30A U47C | 0.693 |
| U19C C30G | 0.645 |
| U19C C30G U59C A69U | ≤ 0.5 |
| U19C C30U C55G G58C | 0.533 |
| U19C C30U G51C | 0.693 |
| U19C C31A | 0.768 |
| U19C C31A G41C | 0.577 |
| U19C C31A G50U C62G | ≤ 0.5 |
| U19C C31A G50U C62G G63A | ≤ 0.5 |
| U19C C31G A65U | 0.596 |
| U19C C31U C33G G41A C49G U54C | ≤ 0.5 |
